# Measured values reported in ChEMBL document CHEMBL4732088, “Identification and optimization of piperlongumine analogues as potential antioxidant and anti-inflammatory agents via activation of Nrf2” (Eur J Med Chem, 2021).
# The source made the active and inactive calls. No cut-off for these calls is given here.
# Tests used:
# PC-12 [1] = assay: Neuroprotective activity against H2O2-induced cell damage in rat PC12 cells assessed as cell viability at 20 uM after 24 hrs by MTT assay (reference value: 46 +/- 4.12 %); type: functional; settings: read-out: Activity
# PC-12 [2] = assay: Neuroprotective activity against 6-OHDA-induced cell damage in rat PC12 cells assessed as cell viability at 20 uM after 24 hrs by MTT assay (reference value: 45.23 +/- 4.37 %); type: functional; settings: for viability at 20 µM: read-out: Activity
# PC-12 [3] = assay: Cytotoxicity against rat PC12 cells at 50 uM by MTT assay; type: cell-based; settings: pc-12, 50 µM
# Outline: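 Rat PC12 cells exposed to compounds at 50 μM; viability by MTT assay.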
# PC-12 [4] = assay: Upregulation of Nrf2 expression in rat PC12 cells at 20 uM after 24 hrs by Western blot analysis; type: functional, cell-based
# Outline: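 Rat PC12 cells exposed to compound for 24 h. Nrf2 protein detected by western blot. Mean ± SD, n = 3.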
# PC-12 [5] = assay: Neuroprotective activity against H2O2-induced cell damage in rat PC12 cells at 20 uM after 24 hrs by MTT assay; type: functional, cell-based
# PC-12 [6] = assay: Neuroprotective activity against 6-OHDA-induced cell damage in rat PC12 cells at 20 uM after 24 hrs by MTT assay; type: functional, cell-based
SMILES,viability at 20 µM (PC-12 [1]) [%],viability at 20 µM (PC-12 [2]) [%],also measured
CC(C)(C)C(=O)N1CCN(C(=O)/C=C/c2ccc(C#N)cc2)C1=O,71.4,71.1,
N#Cc1ccc(C(=O)N2CCN(C(=O)/C=C/c3ccc(F)cc3)C2=O)cc1,55.1,52.3,Activity (PC-12 [3]): Toxic
O=C(CCc1ccc(F)cc1)N1CCNC1=O,53.6,56.3,
O=C(/C=C/c1ccc(F)cc1)N1CCNC1=O,68.6,69.1,Activity (PC-12 [4]): Active
CC(C)(C)C(=O)N1CCN(C(=O)/C=C/c2ccncc2)C1=O,71.1,69.6,
CC(C)(C)C(=O)N1CCN(C(=O)/C=C/c2ccccc2Cl)C1=O,70,69,
CCCC(=O)N1CCN(C(=O)/C=C/c2ccc(F)cc2)C1=O,70.2,69.3,
CC(C)(C)C(=O)N1CCN(C(=O)/C=C/c2ccc(Cl)cc2)C1=O,72,71.1,
O=C(/C=C/c1ccc(F)cc1)N1CCN(C(=O)N2CCCCC2)C1=O,72.8,72.1,
O=C(/C=C/c1ccccc1)N1CCCCC1=O,,,Activity (PC-12 [2]): Active; Activity (PC-12 [5]): Active; Activity (PC-12 [6]): Active
C=CC(=O)N1CCN(C(=O)/C=C/c2ccc(F)cc2)C1=O,44,43.8,Activity (PC-12 [3]): Toxic
O=C(/C=C/c1ccc(F)cc1)N1CCN(C(=O)CCCl)C1=O,43.2,37.1,Activity (PC-12 [3]): Toxic
O=C(/C=C/c1ccco1)N1CCNC1=O,64.1,60,
COc1cc(/C=C/C(=O)N2CCC=CC2=O)cc(OC)c1OC [PIPLARTINE],,,Activity (PC-12 [3]): Toxic
CC(C)(C)C(=O)N1CCN(C(=O)/C=C/c2ccc3c(c2)OCO3)C1=O,63.3,62.3,
CC(C)(C)C(=O)N1CCN(C(=O)/C=C/c2c(F)cccc2Cl)C1=O,,71.1,
CC(C)(C)C(=O)N1CCN(C(=O)/C=C/c2cccc3ccccc23)C1=O,72.3,71.8,
CC(C)(C)C(=O)N1CCN(C(=O)/C=C/c2ccc(F)cc2)C1=O,73.6,72.2,
CC(C)(C)C(=O)N1CCN(C(=O)/C=C/c2cccc(Cl)c2)C1=O,69.2,68.3,

SMILES,viability at 20 µM (PC-12 [1]) [%],viability at 20 µM (PC-12 [2]) [%],also measured
CC(C)(C)C(=O)N1CCN(C(=O)/C=C/c2ccccc2F)C1=O,72.4,72.3,
CC(C)(C)C(=O)N1CCN(C(=O)/C=C/c2cccc(F)c2)C1=O,71,69.3,
CC(=O)N1CCN(C(=O)/C=C/c2ccc(F)cc2)C1=O,70.4,72.3,
CC(C)(C)C(=O)N1CCN(C(=O)/C=C/c2ccco2)C1=O,69.7,68.3,
O=C(/C=C/c1ccccc1)N1CCCNC1=O,,,Activity (PC-12 [2]): Active; Activity (PC-12 [5]): Active; Activity (PC-12 [6]): Active
CC(C)(C)C(=O)N1CCN(C(=O)/C=C/c2cccs2)C1=O,69.2,68.2,
O=C(/C=C/c1ccc(C(F)(F)F)cc1)N1CCNC1=O,67.7,65.3,
CCC(=O)N1CCN(C(=O)/C=C/c2ccc(F)cc2)C1=O,71.6,70.2,
C=C(C)C(=O)N1CCN(C(=O)/C=C/c2ccc(F)cc2)C1=O,38,30.2,Activity (PC-12 [3]): Toxic
O=C(/C=C/c1ccc(F)cc1)N1CCN(C(=O)c2ccccc2)C1=O,63.3,60.3,
CCN(C)C(=O)N1CCN(C(=O)CCc2ccc(F)cc2)C1=O,59.5,62.5,
CC(C)(C)C(=O)N1CCN(C(=O)/C=C/c2ccccc2)C1=O,61.5,60.1,
O=C(/C=C/c1ccccc1)N1CCNC1=O,,,Activity (PC-12 [2]): Active; Activity (PC-12 [5]): Active; Activity (PC-12 [6]): Active
CC(C)(C)C(=O)N1CCN(C(=O)/C=C/c2ccc(C(F)(F)F)cc2)C1=O,72.5,71.1,
CC(=O)N/C(=C\c1ccccc1)C(=O)N1CCN(C(=O)C(C)(C)C)C1=O,72.7,71.2,
CN(C)C(=O)N1CCN(C(=O)/C=C/c2ccc(F)cc2)C1=O,73.8,71.3,
O=C(/C=C/c1ccc(F)cc1)N1CCN(C(=O)c2cccs2)C1=O,62.2,60.8,
O=C(/C=C/c1cccs1)N1CCNC1=O,65.2,64.2,
